The results in this text go back to ChEMBL document CHEMBL3272018, “Synthesis of aziridinylallylaminophosphine oxides and sulfides as potential adjuvant cancer chemotherapeutic agents” (J Med Chem, 1976).

Calls of active or inactive are those of the source. The rule behind the calls is not given here.

The subject of data set [1] is W256. The data set is described as follows: Antitumor activity against rat Walker 256 cells intramuscularly allografted in rat assessed as tumor growth at 0.3 mg/kg, qd administered for 5 days (reference value: 9.2 g). The data set is classed as functional. The settings on record: route intramuscular. The method, boiled down:
(§1)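 Dosed once daily for 5 days. Response is tumor progression in treated (T) versus untreated control (C) animals, expressed as T/C percentage. Host weight change is reported as the average net weight change of the test group minus that of the controls, in grams.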

The subject of data set [2] is Musca domestica. In words: Toxicity in male house fly assessed as lowest dose required to cause complete sterility administered in food. It is filed as organism-based. The settings on record: in vivo, po.
In data set [3] the test system is Musca domestica. In words: Toxicity in male house fly assessed as lowest dose required to cause complete sterility administered in sugar. The data set is classed as organism-based. The settings on record: in vivo, po.
The nature of data set [4]: Toxicity in rat allografted with rat Walker 256 cells intramuscularly. It is filed as organism-based.
Data set [5] deals with Rattus norvegicus. In words: Toxicity in rat allografted with rat Walker 256 cells intramuscularly assessed as change in body weight at 0.3 mg/kg, qd administered for 5 days. It is filed as organism-based. Set-up: dose 0.3 mg/kg, route intramuscular. To be noted: in vivo, im, 120 h. The method in brief: (§2)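 Walker 256 carcinoma solid-tumour system in rats (parent line, or the line resistant to cytoxan). Dosing was one injection per day for 5 days. Toxicity was taken as the average net body-weight change of the treated group minus the average net weight change of the untreated tumour-bearing controls, in grams.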

Data set [6] concerns W256. In words: Antitumor activity against rat Walker 256 cells intramuscularly allografted in rat assessed as survival rate at 0.3 mg/kg, qd administered for 5 days. Set-up: dose 0.3 mg/kg. It is filed as functional, organism-based. The method in brief:
(§3)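 Rats bearing Walker 256 carcinoma as a solid tumor; lines 1-8 use a cytoxan-resistant Walker 256 subline. Dosed once daily for 5 days. Treated (T) and untreated control (C) groups are compared, and the response is given as T/C percentage, reflecting increase in survival time. Host weight change is the average weight change of the test group minus that of the controls, in grams.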

Data set [7] is described as follows: Therapeutic index, ratio of LD50 for rat allografted with rat Walker 256 cells to ED10 for antitumor activity against rat Walker 256 cells intramuscularly allografted in rat. It is filed as cell-based. To be noted: read-out: TI. The method, boiled down:
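Therapeutic index is LD50/ED10 in the Walker 256 solid tumour system. ED10 is the dose giving a 10% tumour weight reduction, with values extrapolated from dose-response data.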

Data set [8] has as its system W256. In words: Antitumor activity against rat Walker 256 cells intramuscularly allografted in rat assessed as tumor growth inhibition at 0.4 mg/kg, qd administered for 5 days relative to control. It is filed as functional. The settings on record: W256, im, 120 h, route intramuscular, read-out: TGI. The method in brief: as §1
The test system of data set [9] is W256. In words: Antitumor activity against rat Walker 256 cells intramuscularly allografted in rat assessed as tumor growth inhibition. It is filed as functional. To be noted: W256, im. The method in brief: as §1
In data set [10] the test system is W256. In words: Antitumor activity against rat Walker 256 cells intramuscularly allografted in rat assessed as survival rate at 0.4 mg/kg, qd administered for 5 days. The data set is classed as functional, organism-based. Further details: dose 0.4 mg/kg. The method in brief:
as §3

For a further data set, the system named is L1210. The data set is described as follows: In vivo antitumor activity against mouse L1210 cells in prognostic scoring system assessed as survival rate at 2.5 mg/kg, qd administered for 15 days. The data set is classed as functional, organism-based. Further details: dose 2.5 mg/kg. The method in brief: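 L1210 leukaemia in mice, run as an ascites tumour system. Injections were once daily for 9 or 15 days, or as a single dose. Response is the increase in survival time, given as T/C %, treated over untreated controls; a larger value means more activity. Weight change is the treated-group mean minus the control-group mean, in grams.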

Data set [11] relates to Rattus norvegicus. In words: Toxicity in rat allografted with rat Walker 256 cells intramuscularly assessed as change in body weight at 0.4 mg/kg, qd administered for 5 days. The data set is classed as organism-based. Further details: dose 0.4 mg/kg, route intramuscular. The settings on record: in vivo, im, 120 h. The method, boiled down: as §2
In data set [12] the test system is W256. In words: Antitumor activity against rat Walker 256 cells intramuscularly allografted in rat assessed as tumor growth inhibition at 3 mg/kg, qd administered for 5 days relative to control. The data set is classed as functional. The settings on record: W256, im, 120 h, route intramuscular, read-out: TGI. The method in brief: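 Walker 256 carcinoma grown as a solid tumour in rats, with one injection daily for 5 days. Response is given as T/C %, the treated-group measure over the untreated-control tumour measure; a smaller value means more activity. Host toxicity is the mean net weight change of treated minus control animals, in grams.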

Data set [13] concerns W256. The data set is described as follows: Antitumor activity against rat Walker 256 cells intramuscularly allografted in rat assessed as survival rate at 3 mg/kg, qd administered for 5 days. It is filed as functional, organism-based. Further details: dose 3 mg/kg. The method, boiled down:
as §3

Data set [14] concerns Rattus norvegicus. In words: Toxicity in rat allografted with rat Walker 256 cells intramuscularly assessed as change in body weight at 3 mg/kg, qd administered for 5 days. The data set is classed as organism-based. Further details: dose 3 mg/kg, route intramuscular. The settings on record: in vivo, im, 120 h. The method in brief:
as §2

By LD50 is commonly meant the dose expected to kill half of the subjects tested.

In the case of `C=CCN(CC=C)P(=S)(N1CC1)N1CC1`, the Activity in the data set on W256 [1] is on record as 9.5 g; with Musca domestica [2], 0.05%; with Musca domestica [3], 0.05%; in the data set on Rattus norvegicus [5], 0 g. Further, the LD50 in data set [4] was found to be 2 mg/kg. Besides, the result in the data set on W256 [6] was Active.

`C=CCN(CC=C)P(=S)(N1CC1)N1CC1C` (stereo not drawn): the selectivity ratio in data set [7] turned out to be 10. Also, the figures for the Activity in the data set on Musca domestica [2], in the data set with Musca domestica [3] and in the data set on Rattus norvegicus [11] were 0.25%, 0.5% and -4 g, respectively. Also, the LD50 in data set [4] turned out to be 4 mg/kg. Besides, in the data set on W256 [8], the inhibition in vivo at 0.4 mg/kg was determined as 77%. Also, the ED10 in the data set with W256 [9] was found to be 0.4 mg/kg. The outcome with W256 [10] and in the data set with L1210 was Active.

`C=CCN(CC=C)P(=S)(N1CC1C)N1CC1C` (stereo not drawn): the inhibition in vivo at 3 mg/kg with W256 [12] turned out to be 14%. Besides, the selectivity ratio in data set [7] was 10. Besides, the Activity in the data set on Musca domestica [2] is 1%; with Musca domestica [3], 1%; with Rattus norvegicus [14], -7 g. The LD50 in data set [4] was 7 mg/kg. The result in the data set on W256 [13] was Active. The ED10 in the data set with W256 [9] stood at 0.7 mg/kg.
